Data: publication PMC6468299 (Nucleic Acids Research, 2019)
Where two headings read alike, the source gives them in different places. Marks after values point to notes of the source that are not given here. Each block holds one compound with its values, some of them ahead of it.

Key:
SNB-78 (CNS) = test: Cytotoxicity, sulforhodamine B assay, SNB-78; type: cell-based, human; settings: for CC50: day 11
Method in brief: (§1)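 Cells were grown 1 week in glucose- or galactose-containing medium, then seeded in 96-well plates. iCell cardiomyocytes were seeded on gelatin-coated plates and grown 5 days. Test compounds in 1:1 ethanol:water were added at each media change on days 0, 3, 7 and 10 (four doses), at up to 250 μM. Final ethanol was 2.5% at 250 μM and 1% otherwise. Total protein was read by sulforhodamine B on day 11. CC50 was fitted from triplicates.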

Caki-1 (kidney) = test: Cytotoxicity, sulforhodamine B assay, Caki-1; type: cell-based, human; settings: day 11
Method in brief: as §1

[1] = In vitro metabolism of 2′-F-monomers in human liver S9; type: in vitro ADME; settings: 10 μM, human liver S9 1 mg/ml, 37°C, 1 h
Molt-4 (blood) = test: Cytotoxicity, sulforhodamine B assay, Molt-4; type: cell-based, human; settings: day 11
Method in brief: as §1

SkMC (muscle) = test: Cytotoxicity, sulforhodamine B assay, SkMC; type: cell-based, human; settings: SkMC, day 11
Method in brief: as §1

HepG2 (liver) = test: Cytotoxicity, sulforhodamine B assay, HepG2; type: cell-based, human; settings: day 11, four doses
Method in brief: as §1

[2] = type: in vivo, Sprague Dawley rats; settings: single 30 mg/kg sc; for amount excreted in bile: rat bile collected over 168 h; for amount excreted in urine: rat urine collected over 168 h
Method in brief: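 Rats (3 male, 3 female) received a single subcutaneous 30 mg/kg dose of test GalNAc–siRNA. Liver, kidney, heart, plasma, urine and bile were sampled, with urine and bile collected over 168 h. Samples were ACN/water-precipitated, dried and dephosphorylated with calf intestinal alkaline phosphatase (pH 8.0, 37°C, 1 h). 2′-F-nucleosides were quantified by LC-MS/MS against matrix standards ([…]). Values are group means.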

COLO 205 (intestine) = test: Cytotoxicity, sulforhodamine B assay, COLO 205; type: cell-based, human; settings: day 11
Method in brief: as §1

[3] = Cytotoxicity, sulforhodamine B assay, SNB-78; type: cell-based, human; settings: human, SNB-78 cells (CNS), day 11
Method in brief: as §1

[4] = system: mitochondrial DNA (MT-CO1); test: Mitochondrial DNA quantification by qPCR; type: cell-based, human; settings: across all cell lines, at ≤4 μM, day 11
Method in brief: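 Cells were treated as in the 11-day, four-dose cytotoxicity protocol in glucose or galactose medium. DNA was then quantified by TaqMan qPCR, with nuclear DNA measured using a succinate dehydrogenase-specific probe.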

[5] = Cytotoxicity, sulforhodamine B assay, Caki-1; type: cell-based, human; settings: human, Caki-1 cells (kidney), day 11
Method in brief: as §1

[6] = Cytotoxicity, sulforhodamine B assay, iCell cardiomyocytes; type: cell-based; settings: human, iCell cardiomyocytes (heart)
Method in brief: as §1

[7] = Cytotoxicity, sulforhodamine B assay, Molt-4; type: cell-based, human; settings: human, Molt-4 cells (blood), day 11
Method in brief: as §1

[8] = Cytotoxicity, sulforhodamine B assay, SkMC; type: cell-based, human; settings: human, SkMC cells (muscle), CC50, SkMC, day 11
Method in brief: as §1

[9] = Cytotoxicity, sulforhodamine B assay, HepG2; type: cell-based, human; settings: human, HepG2 cells (liver), day 11, four doses
Method in brief: as §1

[10] = Cytotoxicity, sulforhodamine B assay, COLO 205; type: cell-based, human; settings: human, COLO 205 cells (intestine), day 11
Method in brief: as §1

[11] = system: human cellular polymerases; settings: cited from earlier work

- metabolic fate of 2′-F-nucleoside [1]: stable
- amount excreted in bile ([2]; ALN-TTRSC02 (ESC)): <0.0004* μg
- amount excreted in bile ([2]; revusiran (STC)): 0.042 µg
- % dose excreted in bile ([2]; rat bile over 168 h, ALN-TTRSC02 (ESC)): <0.0003* % dose
- Cmax ([2]; rat heart, ALN-TTRSC02 (ESC)): < 500 nM
- Cmax ([2]; rat heart, revusiran (STC)): < 500 nM
- Cmax ([2]; rat kidney, ALN-TTRSC02 (ESC)): < 500 nM
- AUClast ([2]; rat kidney, revusiran (STC)): 150 µM·h
- Cmax ([2]; rat kidney, revusiran (STC)): 2600 nM
- t1/2 (elimination half-life) ([2]; rat kidney, revusiran (STC)): 46.9 h
- tmax ([2]; rat kidney, revusiran (STC)): 16 h
- AUClast ([2]; rat liver, ALN-TTRSC02 (ESC)): 138 µM·h
- tmax ([2]; rat liver, ALN-TTRSC02 (ESC)): 48 h
- Cmax ([2]; rat liver, monomer liberated from ALN-TTRSC02 (ESC)): 1700 nM
- Cmax ([2]; rat liver, monomer liberated from revusiran (STC)): 10800 nM
- AUClast ([2]; rat liver, revusiran (STC)): 722 µM·h
- tmax ([2]; rat liver, revusiran (STC)): 36 h
- Cmax ([2]; rat plasma, ALN-TTRSC02 (ESC)): < 30 nM
- Cmax ([2]; rat plasma, revusiran (STC)): < 30 nM
- amount excreted in urine ([2]; ALN-TTRSC02 (ESC)): <0.003* μg
- amount excreted in urine ([2]; revusiran (STC)): 1.3 µg
- % dose excreted in urine ([2]; rat urine over 168 h, ALN-TTRSC02 (ESC)): <0.002* % dose
SMILES: Nc1nc2c(ncn2[C@@H]2O[C@H](CO)[C@@H](O)[C@H]2F)c(=O)[nH]1 [2′-F-G, 2′-F-guanosine]
- decrease of CC50 in galactose compared to glucose media (SNB-78 (CNS); SNB-78): 2–10 fold
- CC50 (SNB-78 (CNS); SNB-78, Galactose media): 12 µM
- CC50 (SNB-78 (CNS); SNB-78, Glucose media): 35 µM
- CC50 (Caki-1 (kidney); Caki-1, Galactose media): 30 µM
- CC50 (Caki-1 (kidney); Caki-1, Glucose media): 32 µM
- CC50 (Molt-4 (blood); Molt-4, Galactose media): 12 µM
- CC50 (Molt-4 (blood); Molt-4, Glucose media): 15 µM
- CC50 (SkMC (muscle); Galactose media): 110 µM
- CC50 (SkMC (muscle); Glucose media): 127 µM
- CC50 (HepG2 (liver); HepG2, Galactose media): 112 µM
- CC50 (HepG2 (liver); HepG2, Glucose media): 115 µM
- CC50 (COLO 205 (intestine); COLO 205, Galactose media): 22 µM
- CC50 (COLO 205 (intestine); COLO 205, Glucose media): 19 µM

- reduction in mitochondrial DNA synthesis [4]: 70–80%
SMILES: Nc1ccn([C@H]2CC[C@@H](CO)O2)c(=O)n1 [ddC, 2′,3′-Dideoxycytidine]
- CC50 at 11 days ([3]; CC50, SNB-78, Galactose media): > 20 µM
- CC50 at 11 days ([3]; CC50, SNB-78, Glucose media): > 20 µM
- CC50 at 11 days ([5]; CC50, Caki-1, Galactose media): > 20 µM
- CC50 at 11 days ([5]; CC50, Caki-1, Glucose media): > 20 µM
- CC50 at 11 days [6]: > 250 µM
- CC50 at 11 days ([7]; CC50, Molt-4, Galactose media): > 20 µM
- CC50 at 11 days ([7]; CC50, Molt-4, Glucose media): 8.7 µM
- CC50 at 11 days ([8]; Galactose media): > 20 µM
- CC50 at 11 days ([8]; Glucose media): > 20 µM
- CC50 at 11 days ([9]; CC50, HepG2, Galactose media): > 20 µM
- CC50 at 11 days ([9]; CC50, HepG2, Glucose media): > 20 µM
- CC50 at 11 days ([10]; CC50, COLO 205, Galactose media): > 20 µM
- CC50 at 11 days ([10]; CC50, COLO 205, Glucose media): > 20 µM

SMILES: C[C@@]1(F)[C@H](O)[C@@H](COP(=O)(O)OP(=O)(O)OP(=O)(O)O)O[C@H]1n1ccc(=O)[nH]c1=O [triphosphate form of Sofosbuvir]
- IC50 [11]: > 200 µM
